Data on 6 compounds can be found in publication PMC4431946 (Journal of the American Chemical Society, 2015).

For assay [1], the target named is T1, rat nNOS (Rattus norvegicus, UniProt P29476). The note with it: result in words; reported earlier; cited from earlier work.
Assay [2] concerns the target T1, rat nNOS. Nature of the assay: Irreversible inhibition kinetics. The note with it: for time-dependent inactivation of nNOS: result in words. The format is biochemical.
Another assay has as its target nNOS (Rattus norvegicus, UniProt P29476). Nature of the assay: LC/MS of amino acid metabolites after inactivation of nNOS by 1. The format is biochemical. The note with it: 56 µM of 1, 37 °C, 3 h.
For assay [3], the target named is T1, rat nNOS. Nature of the assay: Hemoglobin NO generation assay. Format: biochemical.
Another assay has as its target ferric nNOS (Rattus norvegicus, UniProt P29476). Nature of the assay: Spectral titration of ferric nNOS-H4B. The format is binding. The essentials: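 Ferric full-length rat nNOS-H4B, 5 µM, in 50 mM HEPES pH 7.5 with 100 mM NaCl, titrated by 1–2 µL additions of test compound. Difference spectra recorded from 350–550 nm. Peak (~455 nm) minus trough (400 nm) absorbance plotted against ligand concentration.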

In the next assay the target is ferrous nNOS (Rattus norvegicus, UniProt P29476). Nature of the assay: Spectral titration of dithionite-reduced. Format: binding. The essentials: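 Full-length rat nNOS-H4B reduced with dithionite and desalted under anaerobic conditions in a glovebox. Degassed 50 mM HEPES pH 7.5 with 100 mM NaCl; compound stocks made in degassed buffer. Test compound added in 1–2 µL portions from 1, 5 and 20 mM stocks, totalling <2% of volume. Double-beam scans from 350–600 nm, repeated until stable. Peak (~455 nm) minus trough (410 nm) absorbance fitted with a quadratic function for apparent Ks.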
ferrous nNOS, sequence (P29476 whole entry): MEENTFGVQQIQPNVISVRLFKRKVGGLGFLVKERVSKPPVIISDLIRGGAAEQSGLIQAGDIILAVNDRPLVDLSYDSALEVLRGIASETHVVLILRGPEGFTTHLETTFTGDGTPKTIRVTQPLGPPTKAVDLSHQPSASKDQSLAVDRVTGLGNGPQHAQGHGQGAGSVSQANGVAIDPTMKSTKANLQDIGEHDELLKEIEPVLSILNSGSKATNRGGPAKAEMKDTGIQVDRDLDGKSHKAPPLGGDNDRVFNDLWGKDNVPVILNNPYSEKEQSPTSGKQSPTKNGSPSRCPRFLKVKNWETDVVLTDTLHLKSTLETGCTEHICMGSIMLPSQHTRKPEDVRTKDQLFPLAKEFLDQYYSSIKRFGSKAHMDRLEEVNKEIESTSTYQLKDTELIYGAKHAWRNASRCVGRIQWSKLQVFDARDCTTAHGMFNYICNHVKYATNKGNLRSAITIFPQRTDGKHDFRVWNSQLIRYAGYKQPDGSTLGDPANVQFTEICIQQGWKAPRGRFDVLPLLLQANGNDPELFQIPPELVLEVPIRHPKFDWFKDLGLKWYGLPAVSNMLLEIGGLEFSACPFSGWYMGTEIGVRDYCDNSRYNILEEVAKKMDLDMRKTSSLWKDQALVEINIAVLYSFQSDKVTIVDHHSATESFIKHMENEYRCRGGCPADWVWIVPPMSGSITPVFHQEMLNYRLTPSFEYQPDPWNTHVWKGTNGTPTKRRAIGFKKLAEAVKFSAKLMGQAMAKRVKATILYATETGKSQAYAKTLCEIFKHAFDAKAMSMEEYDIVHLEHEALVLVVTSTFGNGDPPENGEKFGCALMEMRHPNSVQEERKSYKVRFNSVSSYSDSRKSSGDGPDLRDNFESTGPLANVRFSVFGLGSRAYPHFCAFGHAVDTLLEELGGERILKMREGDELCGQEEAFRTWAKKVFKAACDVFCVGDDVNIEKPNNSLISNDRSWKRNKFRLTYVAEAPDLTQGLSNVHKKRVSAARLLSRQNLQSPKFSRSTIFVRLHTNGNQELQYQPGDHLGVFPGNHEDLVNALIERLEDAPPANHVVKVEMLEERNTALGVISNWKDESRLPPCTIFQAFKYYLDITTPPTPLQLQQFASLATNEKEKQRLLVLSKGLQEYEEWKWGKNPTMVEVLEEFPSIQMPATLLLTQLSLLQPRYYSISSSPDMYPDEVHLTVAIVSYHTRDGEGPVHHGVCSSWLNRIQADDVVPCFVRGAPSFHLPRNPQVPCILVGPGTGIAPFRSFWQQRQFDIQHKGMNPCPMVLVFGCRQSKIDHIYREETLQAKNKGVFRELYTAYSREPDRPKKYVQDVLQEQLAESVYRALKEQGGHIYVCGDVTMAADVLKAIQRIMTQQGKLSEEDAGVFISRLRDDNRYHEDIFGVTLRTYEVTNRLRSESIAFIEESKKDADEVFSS

Like-named read-outs stand apart in the source and are kept apart here.

ferric nNOS, sequence (P29476 whole entry): as above

As for `CSCC(=N)NCCC[C@H](N)C(=O)O` [compound 1, (S)-2-Amino-5-(2-(methylthio)acetimidamido)pentanoic acid], the “time-dependent inactivation of nNOS” value at rat nNOS [1] is on record as “time-dependent irreversible inhibitor of nNOS”; at rat nNOS [2], “inactivator of nNOS”. Further, the “amount of 2 produced from the inactivation of nNOS by 1” value at nNOS is listed as “Approximately 0.53 µM”.

Regarding `C[S+]([O-])CC(=N)NCCC[C@H](N)C(=O)O` (stereo partly drawn) [compound 2, (2S)-2-Amino-5-(2-(methylsulfinyl)acetimidamido)pentanoic acid], at rat nNOS [2], the “time-dependent inactivation of nNOS” value is “neither showed time-dependent inactivation”. At rat nNOS [3], this compound returned an IC50 of 461 ± 20 µM and a Ki of 53 ± 2.4 µM.

In the case of `CS(=O)(=O)CC(=N)NCCC[C@H](N)C(=O)O` [compound 3, (S)-2-Amino-5-(2-(methylsulfonyl)acetimidamido)pentanoic acid], the “time-dependent inactivation of nNOS” value on rat nNOS [2] is “neither showed time-dependent inactivation”. Also, at rat nNOS [3], the IC50 came out at 507 ± 49 µM and the Ki came out at 58.3 ± 5.6 µM.

Turning to `N=C(C=O)NCCC[C@H](N)C(=O)O` [compound 4, (S)-2-Amino-5-(2-oxoacetimidamido)pentanoic acid], the “time-dependent inactivation of nNOS” value on rat nNOS [2] is recorded as “neither was a time-dependent inhibitor”. For the same compound, on rat nNOS [3], inhibition was half-maximal at 199 ± 7.1 µM (IC50) and the Ki is 22.9 ± 0.82 µM.

`N=C(CO)NCCC[C@H](N)C(=O)O` [compound 5, (S)-2-Amino-5-(2-hydroxyacetimidamido)pentanoic acid]: the “time-dependent inactivation of nNOS” value at rat nNOS [2] was “neither was a time-dependent inhibitor”. On rat nNOS [3], this compound gave an IC50 of 13 ± 0.67 µM and a Ki of 1.5 ± 0.08 µM.

Turning to `N=C(CS)NCCC[C@H](N)C(=O)O` [compound 6, (S)-2-Amino-5-(2-mercaptoacetimidamido)pentanoic acid], on rat nNOS [2], the Ki was 2.9 ± 0.2 µM; the kinact was 0.000767 s⁻¹; the kinact/KI was 267 M⁻¹ s⁻¹; the “time-dependent inactivation of nNOS” value is “time- and concentration-dependent inactivator”. The “inactivation rate (kinact) relative to 1” value on rat nNOS [2] (6 versus 1) is “about half the inactivation rate”. The same compound displayed a Kd at ferric nNOS of 1.8 ± 0.1 µM. In addition, the “heme ligand type from difference spectra” value on ferric nNOS (ferric nNOS-H4B) is reported as “type-II ligand”. At ferrous nNOS, this compound displayed a Kd of 1.6 ± 0.3 µM. In addition, at ferrous nNOS (dithionite-reduced nNOS-H4B), the “heme ligand type from difference spectra” value is on record as “still a type-II ligand”. For the same compound, at rat nNOS [3], the IC50 turned out to be 3.64 ± 0.15 µM and the Ki came to 0.42 ± 0.017 µM.

Broadly, the IC50 is the concentration that gives 50% inhibition. Lower therefore signals greater potency. A word on the kinact: it is the rate constant of inactivation at saturating inhibitor. The term kinact/KI denotes the maximal inactivation rate divided by the concentration that gives half of it. Usually Kd stands for the concentration at which binding is half-saturated. A low value points to tighter binding.
